CHRM5 agonist = human M5 muscarinic receptor agonists, primary screen, CHO-K1 cells, Fluo-8 calcium fluorescence; Muscarinic acetylcholine receptor M5 (Homo sapiens), P08912; CHO-K1 hM5 cells; 0% DMSO wells, 100% maximal acetylcholine response; activation, % at 3 µM; hit rate 0.19% among 360,000;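 active = activation above the run's mean over test compounds plus 3 SD, cut at about 23% in these data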;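 also: signal is peak over basal fluorescence ratio across the kinetic read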
Target sequence (P08912 whole entry, looked up): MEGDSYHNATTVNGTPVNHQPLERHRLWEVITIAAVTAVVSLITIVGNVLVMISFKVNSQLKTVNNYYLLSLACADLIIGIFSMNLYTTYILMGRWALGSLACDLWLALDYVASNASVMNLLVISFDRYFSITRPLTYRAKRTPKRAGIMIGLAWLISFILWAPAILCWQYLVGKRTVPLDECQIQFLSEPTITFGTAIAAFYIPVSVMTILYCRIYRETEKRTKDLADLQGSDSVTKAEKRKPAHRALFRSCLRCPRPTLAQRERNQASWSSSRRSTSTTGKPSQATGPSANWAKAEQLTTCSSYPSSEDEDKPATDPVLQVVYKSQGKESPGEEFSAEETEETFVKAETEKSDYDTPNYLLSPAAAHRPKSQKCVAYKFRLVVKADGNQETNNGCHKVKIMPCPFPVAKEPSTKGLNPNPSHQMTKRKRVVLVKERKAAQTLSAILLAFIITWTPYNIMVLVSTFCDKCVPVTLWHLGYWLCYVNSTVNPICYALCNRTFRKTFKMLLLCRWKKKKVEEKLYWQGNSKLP
CHRM5 antagonist = human M5 muscarinic receptor antagonists, primary screen, CHO cells, Fluo-8 calcium fluorescence; CHO-hM5 cells, ACh EC80; inhibition, % at 3 µM; hit rate 0.59% among 360,000; AID 624040, 2012;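 active = inhibition above a per-plate cutoff, the mean of that plate's test compounds plus 3 SD, cut at about 27% in these data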;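 also: 0% = acetylcholine EC80 with DMSO and 100% = DMSO without agonist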
CHRM4 PAM = human M4 muscarinic receptor positive allosteric modulators, primary screen, CHO-K1 cells, Fluo-8 calcium fluorescence. Muscarinic acetylcholine receptor M4 (Homo sapiens), P08173. CHO-K1 hM4/Gqi5, ACh EC20; 0% = ACh EC20, 100% = maximal ACh. activation, % at 3 µM. hit rate 0.4% among 360,000;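 active = activation above its plate's cutoff, the mean activation of sample wells plus 3 SD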
CHRM4 agonist = human M4 muscarinic receptor agonists, primary screen, CHO-K1 cells, Fluo-8 calcium fluorescence; Muscarinic acetylcholine receptor M4 (Homo sapiens), P08173; CHO-K1 hM4/Gqi5; vehicle 0%, full acetylcholine response 100%; activation, % at 3 µM; hit rate 0.14% among 360,000;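 active = activation above the run mean over all test wells plus 3 SD, cut at about 32% in these data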;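 also: peak over basal fluorescence ratio per well then scaled between controls; 0% = DMSO wells and 100% = acetylcholine at EC100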
CHRM5 PAM = human M5 muscarinic receptor positive allosteric modulators, primary screen, CHO-K1 cells, Fluo-8 calcium fluorescence; Muscarinic acetylcholine receptor M5 (Homo sapiens), P08912; CHO-K1 hM5, ACh EC20 PAM; 0% = ACh EC20, 100% = ACh EC100; activation, % at 3 µM; hit rate 0.3% among 360,000;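 active = activation above the run cutoff, the mean activation of all test compounds plus 3 SD, cut at about 18% in these data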
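Replicates: One well per compound, no replicates | System: Human M5 receptor in CHO-K1 cells | Benchmarks: Low control EC20 acetylcholine (0%), high control EC100 acetylcholine (100%) | Probe or stimulus: Acetylcholine, EC20 level | Times: Fluo-8 loading 80 min at 37 °C plus 30 min room temperature | Signal: Intracellular calcium via Fluo-8 fluorescence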
CHRM4 antagonist = human M4 muscarinic receptor antagonists, primary screen, CHO cells, Fluo-8 calcium fluorescence | Muscarinic acetylcholine receptor M4 (Homo sapiens), P08173 | CHO-hM4 cells, ACh EC80 | inhibition, % at 3 µM | hit rate 0.73% among 360,000 | AID 624125, 2012;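 active = inhibition above its plate's cutoff, the mean inhibition of sample wells plus 3 SD, cut at about 27% in these data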;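 also: 0% = acetylcholine EC80 with DMSO and 100% = DMSO without agonist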
Starred values were filed as active, the others as inactive. Only some compounds are listed: those with a hit (about 1.9% of all), similar ones and a draw of the others.

SMILES	CHRM5 agonist	CHRM5 antagonist	CHRM4 PAM	CHRM4 agonist	CHRM5 PAM	CHRM4 antagonist
CCC1Cc2[nH]c(=S)[nH]c(=O)c2C(c2ccc(Cl)cc2)O1 (stereo not given)	3	-12	8	2	3	-7
Nc1[nH]c(C(=O)c2ccccc2)c(-c2cccc3ccccc23)c1C(=O)NCc1ccccc1	3	4	16	1	-4	-1
Nc1nc2c(ncn2[C@@H]2O[C@H](CNCc3ccc(Oc4cc(-n5cccn5)ncn4)cc3)[C@@H](O)[C@H]2O)c(=O)[nH]1	3	9	11	2	2	-5
COc1cc(NC(=O)C2(C)CCCN(C(C)C)C2)cc(OC)c1OC (stereo not given)	0	-3	0	1	0	-10
CCC(CO)Nc1ccn2nc(-c3cccs3)cc2n1 (stereo not given)	0	5	-1	3	-4	-4
O=C1N2CCCc3cccc(c32)C12Nc1ccccc1S2 (stereo not given)	-1	24	9	1	0	7
OC(c1ccc(F)c(F)c1)c1nc(-c2ccc3ccccc3c2)cs1 (stereo not given)	1	1	1	6	-3	5
COC(=O)c1c(O)cc(C(C)(C)C)n(-c2ccc(F)cc2)c1=O	-2	2	37*	-1	3	-1
CN(C)CCNc1nc(-c2ccccc2F)c2sccc2n1	-9	40*	-11	2	-34	21
Cc1cc(=O)n2nc(N3CCCC(C(=O)Nc4cccc(C)c4C)C3)sc2n1 (stereo not given)	0	4	1	1	-1	2
CC(C)c1ccc(-c2nc(N3CCCC3)nc3n[nH]c(N)c23)cc1	3	-2	12	1	54*	-5
CCOC(=O)[C@]12CCC=C1N(Cc1cccc3ccccc13)C(=O)[C@H](CC(=O)NCc1ccc(C)o1)C2	-3	5	-4	0	-4	10
Cc1ccccc1C(=O)N1CCC(C(=O)OCC(=O)Nc2cccc([N+](=O)[O-])c2C)CC1	4	3	9	7	-4	-16
NS(=O)(=O)c1ccc(CCNC(=O)NC2(C(F)(F)F)Oc3ccccc3O2)cc1	-13	-12	-7	0	31*	7
CCc1nc2ccc(C(=O)Nc3cc(-c4ccccc4)ccc3OC)cn2c1N(C)Cc1nccs1	-1	16	-8	9	-13	14
CC(=O)N1CCc2cc(S(=O)(=O)NC(CC(C)C)C(=O)N3CCc4ccccc4C3)ccc21 (stereo not given)	-5	1	32*	1	-3	29*
CCCc1cc(=O)n2c([nH]c3ccccc32)c1C#N	31*	17	8	2	-13	-4
O=C(Nc1cccc(Cl)c1)Nc1ccc(Br)cc1F	1	16	-16	7	-14	25
CC1(c2ccccc2)CC(C)(C)N2C(=O)Cc3cccc1c32 (stereo not given)	-8	6	-13	-1	-3	33*
CC[C@@H]1CC2=C(C(=O)OC(C)(C)O2)[C@H](c2ccc(Cl)cc2)O1	-2	8	-2	-2	-1	6
CN(CCc1ccccn1)C(=O)CCNC(=O)Cn1cnc2ccccc2c1=O	2	6	19*	2	1	-13
CC(C)NC(=O)c1cc(C2CCCCN2C(=O)c2ccc(C(C)C)cc2)on1 (stereo not given)	1	-1	-4	6	-3	-9
O=S1(=O)CC(N2CCC(c3ccccc3)CC2)CN1Cc1ccc(F)cc1 (stereo not given)	1	5	3	3	1	4
COc1ccccc1CN1C[C@@H]2C[C@@H](c3ccc(Cl)cc3)N3CCC[C@@]23C1=O	-10	2	-14	1	0	19
COc1ccc(NC(=O)c2ccco2)cc1N	-2	-2	5	3	20*	-9

From PubChem
